Results as given in ChEMBL document CHEMBL4513216, “Probing the Open Global Health Chemical Diversity Library for Multistage-Active Starting Points for Next-Generation Antimalarials” (ACS Infect Dis, 2020).

Assay: Toxicity liver stage against HepG2, at 10uM
Format: cell-based
Design: test concentration 10 uM, cell line HepG2-A16-CD81EGFP
Conditions: human, HepG2-A16-CD81EGFP cells; read-out: INHIBITION
Outline: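 Uninfected HepG2-A16-CD81EGFP cells, 3 × 10^3 per well, 1536-well, plated on prespotted compound at 10 μM final, parasite-free screening media added to match infected plates; puromycin 10 μM positive, DMSO 0.5% negative; run in parallel with 48 h PbLuc assay at 37 °C, 5% CO2; viability by CellTiter-Glo luminescence, normalized to controls.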

SMILES | cytotoxicity at 10 µM
COc1cc(C(=O)N2CCCC(c3cc(C)[nH]n3)C2)cc(OC)c1C (stereo not given) | -10.5%
CC(C)CC(=O)N1CCc2ccc(S(=O)(=O)N3CCN(C)CC3)cc2C1 | -15.3%
Cc1ccc(CN2CCc3onc(C(=O)NC(C)C)c3C2)o1 | 11.5%
COc1cc(C)c(C2CC(=O)Nc3cc(NS(C)(=O)=O)ccc32)cc1C (stereo not given) | -15%
O=C(CCc1nnc(-c2ccccc2)o1)N1CCCC1c1ccc[nH]1 (stereo not given) | -3.33%
CCOCC(=O)N1Cc2nnn(C)c2C(COCc2ccccn2)C1 (stereo not given) | -3.23%
CCC(Nc1nnnn1-c1ccccc1)C(=O)Nc1nc(C)cs1 (stereo not given) | -23%
Cc1nn(C)c(C)c1CC(=O)N1CCCC1Cn1cccn1 (stereo not given) | -14.8%
O=C(CCn1cnc2ccccc21)N1CCN2CCCCC2C1 (stereo not given) | -4.34%
CC1(C)COCCN1C(=O)c1ccc(Cn2cncn2)cc1 | -5.85%
CC(C)(C)[S+]([O-])CCNC(=O)c1csc(NC2CC2)n1 (stereo not given) | 13.4%
CN(C)c1nccc(N2CCO[C@H]3CN(Cc4ccsc4)C[C@H]32)n1 | 8.93%
Cc1cc(C)n(CC2CCCN2C(=O)c2ccc3c(c2)COC3)n1 (stereo not given) | 1.85%
Cc1noc2nc(C3CCCN(Cc4ccncc4)C3)cc(C(F)F)c12 (stereo not given) | -16.7%
CCOC(=O)CNC(=O)Cn1c(-c2ccoc2)nc(C)c1C | -2.8%
O=S1(=O)CCC(CNc2cc(-c3ccccc3)nc3ccnn23)C1 (stereo not given) | 61.2%
Cn1nc(C(=O)N2CCSCC2)cc1NC(=O)c1ccccc1 | -13.9%
NC(=O)c1ccc2c(c1)nc1n2CCN(Cc2ccco2)C1 | -11.3%
Cc1cccc(N2CCC3(CCCN3Cc3cn(C)nc3C)CC2)n1 | -4.78%
c1cc(-c2nc(CN3CCn4c(nnc4C4CC4)C3)cs2)cs1 | -2.22%
COCc1ccc(C(=O)N2CCCN(Cc3cscn3)CC2)cc1 | -3.07%
Cn1cnnc1C1CCN(C(=O)CCCOc2ccccc2)CC1 | -7.62%

SMILES | cytotoxicity at 10 µM
CCCc1ccc(S(=O)(=O)NC(=O)CCc2cscn2)cc1 | 1.12%
COCC(=O)N1C[C@@H]2COC[C@]2(COC)C1 | 5.44%
CSCC(=O)N1CCCC(n2ccnc2C(C)C)C1 (stereo not given) | -18.2%
CC(C)c1nnc(CNC2CCCN(Cc3noc(C4CC4)n3)C2)o1 (stereo not given) | -5.62%
CN(C)C(=O)C1CCCN1CCCNC(=O)c1cccc2[nH]ncc12 (stereo not given) | -1.07%
CC(C)(C)c1cnc(CN2CCC(CO)CC2)o1 | -5.6%
CCC(CC)C(=O)N(C)CC(=O)Nc1ccc(Br)cn1 | -11.2%
COc1cc(C2(C(=O)N3CCN(CC(C)O)CC3)CC2)ccc1C (stereo not given) | -2.43%
NCC(=O)N1CCC(c2cccc(Oc3ccccc3)n2)CC1 | 9.43%
CCn1ncc(-c2nc3c[nH]n(CC)c-3n2)c1C | 2.13%
CN1CCN(C(=O)c2cccn2C)Cc2cccnc21 | 5.73%
Cc1ccc(C(=O)Nc2ccccc2N2CCCC2)n1C | 5.55%
Cn1cnc(S(=O)(=O)N2CC3(CCN(Cc4ccncc4)C3)C2)c1 | -113%
Cc1nc(C(=O)N2CCN(C(=O)N(C)C)[C@@H]3CS(=O)(=O)C[C@@H]32)cs1 | 4.96%
CC(=O)Nc1nc(C2CCN(C(=O)C3CCC3)CC2)cs1 | -2.36%
O=C(NCc1nc2ccccc2[nH]1)c1cc2n(n1)CCCO2 | -5.43%
CNc1cc(CCNC(=O)c2cccnc2)nc(-c2ccncc2)n1 | 1.52%
CCCn1nccc1C(=O)N1CCN(C(=O)C2CC2)[C@@H]2CS(=O)(=O)C[C@@H]21 | 4.05%
COc1cccc(OC)c1OCCN1C(=O)CCNC1=O | -7.89%
Cn1cccc1C(=O)N1CCc2ccc(=O)n(C)c2CC1 | -0.756%
CN1CC(C(=O)NC2(c3ccc(Cl)cc3)CCOCC2)CC1=O (stereo not given) | 13.8%
CC1CCC(NS(=O)(=O)CC(=O)Nc2ccccc2N2CCCC2)CC1 (stereo not given) | 3.75%

SMILES | cytotoxicity at 10 µM
CCN(CC)S(=O)(=O)NCC(O)c1c(Cl)cccc1Cl (stereo not given) | 8.66%
CCc1cnc(CN2CCOC(c3nc(C)n[nH]3)C2)o1 (stereo not given) | -4.83%
COc1c(C2CCCN2Cc2nnc(C3CC3)n2C)c(C)nn1C (stereo not given) | 7.06%
Clc1cccc(C[C@@H]2NCCC[C@@H]2Nc2ccccc2)c1 | 89.3%
COCC(=O)N1CC[C@H]2[C@H]1CCN2CC(C)C | 1.18%
c1cncc(CO[C@H]2CN(Cc3ccco3)[C@@H]3COC[C@H]23)c1 | -101%
CN1CCCC(c2ccnc(C(=O)NC3CC3)c2)C1 (stereo not given) | -29.5%
Cc1nnc(NC(=O)CN2CCCC(Cn3cncn3)C2)s1 (stereo not given) | 1.71%
O=C(CSc1nnc[nH]1)NCc1cccs1 | 0.284%
CC(C)CC(=O)N1CCC(Nc2nc(O)cc(-c3ccsc3)n2)CC1 | 11.3%
CN(C)C(=O)CNC(=O)c1ccn(-c2ccc3ccccn23)n1 | 0.74%
CCc1cc(N[C@@H]2C[C@@H]3CC[C@H]2C3)n2nccc2n1 | -2.24%
CNc1nc(N2CCN(C3CCCCC3)C(CCO)C2)nc2c1CCC2 (stereo not given) | -6.86%
Cc1noc(CCCC(=O)N2CSCC2C(=O)NCC2CC2)n1 (stereo not given) | -44.9%
Cc1cnc(N2CCC3(CC2)CC(NC(=O)C(C)C)CO3)nc1 (stereo not given) | 8.19%
CCS(=O)(=O)CC(=O)NC1(c2ccc(Cl)c(Cl)c2)CC1 | -2.6%
Cn1cc(-c2cc(C(F)(F)F)n(CCCN)n2)cn1 | -6.11%
CCn1ccnc1CNCC1CCCN1c1cccnn1 (stereo not given) | -1.28%
Cc1cnn(CC2CCCN2Cc2cc(=O)n3ccccc3n2)c1 (stereo not given) | -1.61%
Cc1nc(CNCC2CCCN2c2cccnn2)no1 (stereo not given) | -1.59%
COCCNC(=O)c1nnn(Cc2ccccc2)c1OC | 11.6%
CN1C(=O)CO[C@H](c2ccc(NC(=O)c3cccnc3)cc2)[C@H]1CO | 6.15%

SMILES | cytotoxicity at 10 µM
Cc1c(C(=O)NCCC(=O)N2CCOCC2)oc2c(C)cccc12 | -1.96%
CC(C)NC(=O)[C@H]1C[C@H]2CN(C(=O)NC(C)C)C[C@@H]1O2 | -105%
c1sc(C2CCCC2)nc1CN1CCn2c(nnc2C2CC2)C1 | -1.62%
CS(=O)(=O)c1ccc(CN2C[C@@H]3OCC(=O)N(CC(N)=O)[C@@H]3C2)cc1 | 2.67%
COc1ccc(OCc2nc(C(=O)N3CC[C@H](O)[C@@H](O)C3)co2)cc1 | -5.42%
CN(C)C(=O)CN1C[C@H]2CC[C@@H](C1)N(Cc1cccc(Cl)c1Cl)C2 | -5.3%
Cc1cccc(N2CCc3ncnc(C4CC4)c3CC2)n1 | -148%
COc1ccccc1OCc1cc(C(=O)N2CCS(=O)(=O)CC2)n[nH]1 | -2.93%
O=C1CCC2(CCC(NCc3ccsc3)CC2)N1Cc1ccccc1 (stereo not given) | 3.79%
c1coc(CN2CCCn3c(CN4CCOCC4)nnc3C2)c1 | 4.86%
Cn1ccnc1CN1CCC2(CC1)CC(Nc1ccccn1)CO2 (stereo not given) | -7.97%
Cn1cc(CCC(=O)N2CCN(Cc3ccncc3)CC2)cn1 | -6.64%
Cc1c2nnn(CC(=O)N(C)C)c(=O)c2nn1C | -4.26%
Cc1ccc(SCCN(C)C(=O)c2cn(C3CCC(N)CC3)nn2)cc1 (stereo not given) | -8.59%
O=C(c1cccs1)N1CC[C@@H]2[C@H]1CCC(=O)N2c1ccccc1 | -97.5%
Cc1ccnc(N2CCN(C[C@]3(O)CCCN4CCCC[C@@H]43)CC2)c1 | 3.78%
COCC(=O)Nc1cnc(N2CCOCC2)nc1 | -10.7%
Cc1n[nH]c(C)c1CCc1n[nH]c(=O)n1Cc1cccs1 | -146%
O=C(CC1CC1)NCc1cn2c(n1)CN(CC1CC1)CC2 | 4.17%
CCN(CCn1cccn1)Cc1nc(-c2cccc(C)c2)oc1C | 0.0489%
CC(C)CS(=O)(=O)CC(=O)N(C)Cc1ccc(OC(F)F)cc1 | 1.13%
CC(C)c1noc(C2CCCN2C(=O)CN2CCc3ccccc32)n1 (stereo not given) | -8.76%

SMILES | cytotoxicity at 10 µM
Cc1cccc(C(=O)NCC(O)c2ccc(F)cc2F)c1 (stereo not given) | 6.27%
CC(C(=O)NC(C)(C)C)N1CCC(C(=O)Nc2cnccn2)CC1 (stereo not given) | -1.36%
Cc1[nH]c2ccc(CNC(=O)c3ccc(CN4CCCC4)o3)cc2c1C | -2.5%
CC(Cn1cccn1)NCC(=O)NCCc1cccs1 (stereo not given) | -12.7%
Cc1ncc2c(n1)CN(Cc1nc3ccccc3o1)CC2 | -0.602%
COc1cccc(-n2nnc(C(=O)N3CCN(C(C)=O)CC3)c2C)c1 | -13.2%
COCc1nc(N(C)C/C=C/c2ccccc2)c2cnn(C)c2n1 | -2.21%
Cn1cc(CN2C[C@@H]3[C@@H](C2)OCC(=O)N3Cc2ccncc2)cn1 | -7.9%
CC(=O)Cn1ncc(N2CCOCC2)cc1=O | 7.26%
F[C@@H]1CN(Cc2ccccc2)C[C@@H]1OCc1nc2cnccc2[nH]1 | -0.966%
CC(C)CCCNC(=O)Nc1ccc(Cl)c(C(N)=O)c1 | -0.252%
c1cncc(N2CCC(c3ccncc3)CC2)c1 | 2.59%
CCc1c(C(=O)N2CCN(c3ncccn3)CC2)cnn1C(C)(C)C | -1.91%
CCc1nc2n(n1)CC(NCc1cc(OC)c3c(c1)OCCO3)CC2 (stereo not given) | -4.93%
CC1CCN(C)c2ccccc2N1C(=O)c1ccn(C)c(=O)c1 (stereo not given) | 2.36%
CCc1ccc(C(NC(=O)CN(C)S(C)(=O)=O)C(C)(C)C)o1 (stereo not given) | -1.76%
Cc1cc(=O)n(CC(=O)NC2CCCCC2)c2ccccc12 | 0.126%
CNC(=O)C1CCN(Cc2nc(-c3ccc(SC)cc3)oc2C)C1 (stereo not given) | -0.465%
Cc1ccc(CN2CC[C@H]3NC(=O)CC[C@@H]32)o1 | -5.28%
Cc1cnn(CC2CN(CC(=O)N(C)Cc3ccsc3)CCO2)c1 (stereo not given) | -10.6%
COCC(=O)N(Cc1ccc2cc[nH]c2c1)C1CC1 | -5.54%
CC(C)OC(C)c1nnc(SCC(=O)O)n1-c1ccc(F)cc1F (stereo not given) | -11.6%
